Experimental findings from ChEMBL document CHEMBL3804789, “5-Ene-4-thiazolidinones induce apoptosis in mammalian leukemia cells” (Eur J Med Chem, 2016) are described below.

Common to all, as to type: functional, cell-based
Experiment [1] can be described thus: Antiproliferative activity against human HL60 cells after 72 hrs by MTT assay. Particulars: HL-60, 72 h. In a few lines: (§1)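 MTT viability after 72 h continuous exposure. Cells seeded 24 h beforehand at 2,000/well (adherent) or 10,000/well (suspension), then given 0, 0.01, 0.1, 0.5, 1.0 or 10.0 μM compound diluted from 10 mM DMSO stock into RPMI or DMEM with 10% FBS, 37°C, 5% CO2. IC50 taken as concentration killing 50% of cells versus untreated culture.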

Experiment [2] is described as follows: Antiproliferative activity against human SKOV3 cells after 72 hrs by MTT assay. Particulars: SK-OV-3, 72 h. In a few lines:
as §1
For orientation: Formazan colour is commonly taken as a measure of viable cells.

The nature of experiment [3]: Antiproliferative activity against human HL60/ADR cells after 72 hrs by MTT assay. The essentials:
as §1

For the molecule `COc1cccc2c1C(=O)c1c(O)c3c(c(O)c1C2=O)C[C@@](O)(C(=O)CO)C[C@@H]3O[C@H]1C[C@H](N)[C@H](O)[C@H](C)O1` [DOXORUBICIN], the IC50 in experiment [1] came out at 0.051 µM; in experiment [2], 0.073 µM; in experiment [3], 8.8 µM.
`CC(=O)Oc1ccc(N2C(=O)/C(=C/N3N=C(c4ccc5ccccc5c4)CC3c3ccccc3O)SC2=S)cc1` (stereo unspecified): the IC50 was 0.5 µM in experiment [1] and more than 10 µM in experiment [2].
With `CCOC(=O)CCN1C(=O)/C(=C/N2N=C(c3ccccc3)CC2c2ccccc2O)SC1=S` (stereo unspecified), the IC50 in experiment [1] and in experiment [2] was more than 10 µM each time.
As to `O=C1NC(=S)/C(=C/N2N=C(c3ccccc3)CC2c2ccccc2O)S1` (stereo unspecified), the figures for the IC50 in experiment [1] and in experiment [2] were 0.99 µM and 7.87 µM, respectively.
Consider `O=C1NC(=S)/C(=C/N2N=C(c3ccc4ccccc4c3)CC2c2ccc(Cl)cc2)S1` (stereo unspecified), for which the results for the IC50 in experiment [1] and in experiment [2] were 0.156 µM and more than 10 µM, respectively.
As for `CC(=O)Oc1ccc(N2C(=O)/C(=C/N3N=C(c4ccc(Cl)cc4)CC3c3ccc(Cl)cc3)SC2=S)cc1` (stereo unspecified), the IC50 in experiment [1] and in experiment [2] was more than 10 µM throughout.
Take `O=C1/C(=C/N2N=C(c3ccccc3)CC2c2ccccc2O)SC(=S)N1c1cccc(C(F)(F)F)c1` (stereo unspecified): the IC50 in experiment [1] and in experiment [2] was more than 10 µM each time.
Turning to `COc1ccc(C2CC(c3ccc4ccccc4c3)=NN2/C=C2\SC(=S)N(c3ccc(OC(C)=O)cc3)C2=O)cc1` (stereo unspecified), the IC50 in experiment [1] is more than 10 µM; in experiment [2] it was 1.1 µM.
The corresponding values for `CC(=O)Oc1ccc(N2C(=O)/C(=C/N3N=C(c4ccccc4)CC3c3ccccc3O)SC2=S)cc1` (stereo unspecified) are 9.4 µM and 0.244 µM.
`CC(=O)Oc1cccc(N2C(=O)/C(=C/N3N=C(c4ccccc4)CC3c3ccc(N(C)C)cc3)SC2=S)c1` (stereo unspecified): the IC50 in experiment [1] was 0.1 µM; in experiment [2], more than 10 µM.
In the case of `CCN1C(=O)/C(=C/N2N=C(c3ccccc3)CC2c2ccccc2O)SC1=S` (stereo unspecified), the IC50 in experiment [1] and in experiment [2] was more than 10 µM each time.
Regarding `O=C1/C(=C/N2N=C(c3ccc4ccccc4c3)CC2c2ccccc2O)SC(=S)N1c1cccnc1` (stereo unspecified), the IC50 in experiment [1] was found to be 4.06 µM; in experiment [2], 5.59 µM.
The matching figures for `O=C1NC(=S)S/C1=C\N1N=C(c2ccc(Cl)cc2)CC1c1ccc(Cl)cc1` (stereo unspecified): more than 10 µM and 9.14 µM.
For `CN1C(=O)/C(=C/N2N=C(c3ccc4ccccc4c3)CC2c2ccccc2O)SC1=S` (stereo unspecified), the IC50 in experiment [1] and in experiment [2] was more than 10 µM each time.
As for `CC(=O)Oc1cccc(N2C(=O)/C(=C/N3N=C(c4ccc5ccccc5c4)CC3c3ccc(Cl)cc3)SC2=S)c1` (stereo unspecified), the values for the IC50 in experiment [1] and in experiment [2] were 1.02 µM and 2.39 µM, respectively.
For `CC(=O)Oc1ccc(N2C(=O)/C(=C/N3N=C(c4ccc5ccccc5c4)CC3c3ccc(Cl)cc3)SC2=S)cc1` (stereo unspecified), the IC50 in experiment [1] is 1.8 µM; in experiment [2], more than 10 µM.
As for `O=C1NC(=S)S/C1=C\N1N=C(c2ccc3ccccc3c2)CC1c1ccc(Cl)cc1` (stereo unspecified), the figures for the IC50 in experiment [1] and in experiment [2] were 0.4 µM and 0.163 µM, respectively.
The corresponding values for `CN1C(=O)/C(=C/N2N=C(c3ccccc3)CC2c2ccccc2O)SC1=S` (stereo unspecified) are 2.88 µM and 0.341 µM.
`O=C1/C(=C/N2N=C(c3ccccc3)CC2c2ccccc2O)SC(=S)N1c1cccnc1` (stereo unspecified): the values for the concentration for half-maximal inhibition (IC50) in experiment [1] and in experiment [2] were 0.72 µM and more than 10 µM, respectively.
Consider `CN(C)c1ccc(C2CC(c3ccccc3)=NN2/C=C2\SC(=S)NC2=O)cc1` (stereo unspecified), for which the IC50 in experiment [1] and in experiment [2] was more than 10 µM each time.

What is called IC50 is the concentration that gives 50% inhibition.
